Experiments:
[1] = Drug uptake in human Hep3B at 10 uM incubated for 1 hr by DAPI staining based flow cytometry analysis; assay type: ADME, cell-based; conditions: hep 3b2, 1 h
[2] = Drug uptake in human HepG2 cells assessed as increase in fluorescence signal at 10 to 25 uM incubated for 1 hr by confocal fluorescence microscopy based analysis; assay type: ADME, cell-based; conditions: hepg2, 1 h, dose 10-25 µM
[3] = Drug uptake in HEK293T cells expressing OATP1B3 by DAPI staining based confocal fluorescence microscopy analysis; assay type: ADME, cell-based; conditions: human, hek-293t
[4] = Drug uptake in parent HEK293T cells by DAPI staining based confocal fluorescence microscopy analysis; assay type: ADME, cell-based; conditions: human, hek-293t
[5] = Drug uptake in human HB17 cells assessed as increase in fluorescence signal at 10 to 25 uM incubated for 1 hr by confocal fluorescence microscopy based analysis; assay type: ADME, cell-based; conditions: hb17, 1 h, dose 10-25 µM
[6] = Drug uptake in parent HEK293T cells at 10 uM incubated for 1 hr by DAPI staining based flow cytometry analysis; assay type: ADME, cell-based; conditions: human, hek-293t
[7] = Drug uptake tumor of in athymic nude mouse xenografted with human Huh-7 cells assessed as tumor to background ratio at 2 mg/kg, iv measured after 4 to 48 hrs by IVIS Lumina imaging system; assay type: ADME, organism-based, Neoplasm; conditions: in vivo, time 4-48 hrs
[8] = Drug uptake in human HB17 cells assessed as increase in fluorescence signal at 25 uM incubated for 1 hr by flow cytometry based analysis; assay type: ADME, cell-based; conditions: hb17, 1 h
[9] = Ratio of drug concentration in athymic nude mouse tumor to liver xenografted with human Hep3B cells assessed as tumor to liver ratio at 2 mg/kg measured after 48 hrs post injection by IVIS Lumina imaging system; assay type: ADME, organism-based; conditions: in vivo
How it was run: (§1)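 Tumor-to-liver ratio was calculated from ex vivo fluorescence of excised tumors and livers at 48 h after 2 mg/kg intravenous dosing in xenograft-bearing female athymic nude mice.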

[10] = Drug uptake in human HepG2 at 10 uM incubated for 1 hr by DAPI staining based flow cytometry analysis; assay type: ADME, cell-based; conditions: hepg2, 1 h
[11] = Ratio of drug concentration in athymic nude mouse tumor to liver xenografted with human Huh-7 cells assessed as tumor to liver ratio at 2 mg/kg measured after 48 hrs post injection by IVIS Lumina imaging system; assay type: ADME, organism-based; conditions: in vivo; how it was run: as §1
[12] = Drug uptake in HEK293T cells expressing OATP1B3 at 10 uM incubated for 1 hr by DAPI staining based flow cytometry analysis; assay type: ADME, cell-based; conditions: human, hek-293t
[13] = Drug uptake in human Hep3B cells expressing OATP1B3 by DAPI staining based confocal fluorescence microscopy analysis; assay type: ADME, cell-based; conditions: hep 3b2
[14] = Drug uptake in human SH-SY5Y cells assessed as increase in fluorescence signal at 10 to 25 uM incubated for 1 hr by confocal fluorescence microscopy based analysis; assay type: ADME, cell-based; conditions: dose 10-25 µM
[15] = Drug uptake in human SH-SY5Y cells assessed as increase in fluorescence signal at 25 uM incubated for 1 hr by flow cytometry based analysis; assay type: ADME, cell-based
[16] = Drug uptake in tumor of athymic nude mouse xenografted with human Hep3B cells assessed as tumor to background ratio at 2 mg/kg, iv measured after 4 to 48 hrs by IVIS Lumina imaging system; assay type: ADME, organism-based, Neoplasm, Hep 3B2; conditions: in vivo, time 4-48 hrs
[17] = Drug uptake in human HepG2 cells expressing OATP1B3 by DAPI staining based confocal fluorescence microscopy analysis; assay type: ADME, cell-based
[18] = Drug uptake in human HepG2 cells assessed as increase in fluorescence signal at 25 uM incubated for 1 hr by flow cytometry based analysis; assay type: ADME, cell-based; conditions: hepg2, 1 h
[19] = Drug uptake in human Hep3B cells assessed as increase in mean fluorescence intensity at 10 uM incubated for 1 hr by flow cytometry analysis; assay type: ADME, cell-based; conditions: hep 3b2, 1 h
How it was run: (§2)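 Flow cytometry of cells exposed to 10 μM compound for 1 h, read as mean fluorescence intensity. Cell lines were OATP1B3-overexpressing HEK-293T (lentiviral transduction, MOI 10), parental HEK-293T, Hep3B, HepG2 and Huh-7.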

[20] = Drug uptake in human HepG2 cells assessed as increase in mean fluorescence intensity at 10 uM incubated for 1 hr by flow cytometry analysis; assay type: ADME, cell-based; conditions: hepg2, 1 h; how it was run: as §2
[21] = Drug uptake in parent HEK293T cells assessed as increase in mean fluorescence intensity at 10 uM incubated for 1 hr by flow cytometry analysis; assay type: ADME, cell-based; conditions: human, hek-293t; how it was run: as §2
[22] = Drug uptake in HEK293T cells expressing OATP1B3 assessed as increase in mean fluorescence intensity at 10 uM incubated for 1 hr by flow cytometry analysis; assay type: ADME, cell-based; conditions: human, hek-293t; how it was run: as §2
[23] = Drug uptake in human Huh-7 cells assessed as increase in mean fluorescence intensity at 10 uM incubated for 1 hr by flow cytometry analysis; assay type: ADME, cell-based; conditions: huh-7, 1 h; how it was run: as §2
[24] = Drug uptake in liver of athymic nude mouse xenografted with human Hep3B cells assessed as increase in liver signal at 2 mg/kg, iv measured after 48 hrs post injection by IVIS Lumina imaging system; assay type: ADME, organism-based, Hep 3B2; conditions: in vivo
How it was run: (§3)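 Female athymic nude mice bearing Hep3B or Huh-7 tumors received 2 mg/kg intravenously. They were imaged by IVIS at 4, 24 and 48 h. Tumors and livers were excised at 48 h for ex vivo fluorescence, with background taken from the neck signal.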

[25] = Drug uptake in tumor of mouse xenografted with HB52 PDX model assessed as increase in fluorescence signal at 10 mg/kg, iv measured after 72 hrs post injection by IVIS Lumina imaging system; assay type: ADME, organism-based, Neoplasm; conditions: in vivo
How it was run: (§4)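 Mice with orthotopic HB52 or HB66 hepatoblastoma PDX tumors, and non-tumor-bearing mice, received 10 mg/kg intravenously. Tumor growth was followed by MRI. Mice were imaged by IVIS at 24, 48 and 72 h, then tumors, livers and lungs were analysed ex vivo at 72 h, n = 1.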

[26] = Drug uptake in liver of mouse xenografted with HB66 PDX model assessed as increase in fluorescence signal at 10 mg/kg, iv measured after 72 hrs post injection by IVIS Lumina imaging system; assay type: ADME, organism-based; conditions: in vivo; how it was run: as §4
[27] = Drug uptake in tumor of athymic nude mouse xenografted with human Huh-7 cells assessed as increase in tumor signal at 2 mg/kg, iv measured after 48 hrs post injection by IVIS Lumina imaging system; assay type: ADME, organism-based, Neoplasm; conditions: in vivo; how it was run: as §3
[28] = Drug uptake in tumor of athymic nude mouse xenografted with human Hep3B cells assessed as increase in tumor signal at 2 mg/kg, iv measured after 48 hrs post injection by IVIS Lumina imaging system; assay type: ADME, organism-based, Neoplasm, Hep 3B2; conditions: in vivo; how it was run: as §3
[29] = Drug uptake in tumor of mouse xenografted with HB66 PDX model assessed as increase in fluorescence signal at 10 mg/kg, iv measured after 72 hrs post injection by IVIS Lumina imaging system; assay type: ADME, organism-based, Neoplasm; conditions: in vivo; how it was run: as §4
[30] = Drug uptake in athymic nude mouse liver xenografted with human Huh-7 cells assessed as increase in liver signal at 2 mg/kg, iv measured after 48 hrs post injection by IVIS Lumina imaging system; assay type: ADME, organism-based; conditions: in vivo; how it was run: as §3
[31] = Drug uptake in liver of mouse xenografted with HB52 PDX model assessed as increase in fluorescence signal at 10 mg/kg, iv measured after 72 hrs post injection by IVIS Lumina imaging system; assay type: ADME, organism-based; conditions: in vivo; how it was run: as §4
[32] = Drug uptake in lung of non-tumor bearing mouse assessed as increase in fluorescence signal at 10 mg/kg, iv measured after 72 hrs post injection by IVIS Lumina imaging system; assay type: ADME, organism-based; conditions: in vivo; how it was run: as §4

With `CC1(C)C(/C=C/C=C/C=C/C=C2/N(CCCCS(=O)(=O)[O-])c3ccc4ccccc4c3C2(C)C)=[N+](CCCCS(=O)(=O)[O-])c2ccc3ccccc3c21.[Na+]` [INDOCYANINE GREEN] as the compound, how does the Drug uptake [1] read?
Its Drug uptake is “Active”.

And the Drug uptake [2]?
The Drug uptake was “Active”.

And the Drug uptake [3]?
Its Drug uptake is “Active”.

And the Drug uptake [4]?
Its Drug uptake is “Active”.

What about the Drug uptake [5] of the same compound?
Its Drug uptake is “Active”.

And the Drug uptake [6]?
The Drug uptake was “Active”.

And the Ratio [7]?
The Ratio was 2.

What about the Drug uptake [8] of the same compound?
The Drug uptake was “Active”.

What about the Ratio [9] of the same compound?
Its Ratio is 3.

What about the Drug uptake [10] of the same compound?
Its Drug uptake is “Active”.

What about the Ratio [11] of the same compound?
Its Ratio is 2.

And the Drug uptake [12]?
The Drug uptake was “Active”.

What about the Drug uptake [13] of the same compound?
The Drug uptake was “Active”.

What about the Drug uptake [14] of the same compound?
The Drug uptake was “Not Active”.

What about the Drug uptake [15] of the same compound?
The Drug uptake was “Not Active”.

And the Ratio [16]?
Its Ratio is 2.

And the Drug uptake [17]?
The Drug uptake was “Active”.

What about the Drug uptake [18] of the same compound?
The Drug uptake was “Active”.

Which Drug uptake [19] does the source give for `CC1(C)C(/C=C/C=C/C=C/C=C2/N(CCCCS(=O)(=O)[O-])c3ccc(I)cc3C2(C)C)=[N+](CCCCS(=O)(=O)[O-])c2ccc(I)cc21.[Na+]` here?
The Drug uptake was “Active”.

And the Drug uptake [20]?
The Drug uptake was “Active”.

And the Drug uptake [21]?
Its Drug uptake is “Active”.

And the Drug uptake [22]?
Its Drug uptake is “Active”.

What about the Drug uptake [23] of the same compound?
The Drug uptake was “Active”.

What does the source list for `CC1(C)C(/C=C/C=C/C=C/C=C2/N(CCCCS(=O)(=O)[O-])c3cccc(I)c3C2(C)C)=[N+](CCCCS(=O)(=O)[O-])c2ccc3ccccc3c21.[Na+]`?
Drug uptake [19]: Active; Drug uptake [20]: Active; Drug uptake [21]: Active; Drug uptake [22]: Active; Drug uptake [23]: Active

For `CC1(C)C(/C=C/C=C/C=C/C=C2/N(CCCCS(=O)(=O)[O-])c3cccc(I)c3C2(C)C)=[N+](CCCCS(=O)(=O)[O-])c2cccc(I)c21.[Na+]`, which Drug uptake [24] is on record?
Its Drug uptake is “Active”.

What about the Drug uptake [25] of the same compound?
The Drug uptake was “Active”.

And the Drug uptake [2]?
The Drug uptake was “Active”.

And the Drug uptake [26]?
Its Drug uptake is “Not Active”.

What about the Drug uptake [5] of the same compound?
Its Drug uptake is “Active”.

What about the Drug uptake [27] of the same compound?
Its Drug uptake is “Active”.

What about the Drug uptake [19] of the same compound?
The Drug uptake was “Active”.

What about the Drug uptake [28] of the same compound?
The Drug uptake was “Active”.

What about the Drug uptake [29] of the same compound?
Its Drug uptake is “Active”.

And the Drug uptake [30]?
The Drug uptake was “Active”.

What about the Drug uptake [20] of the same compound?
The Drug uptake was “Active”.

And the Ratio [7]?
Its Ratio is 2.

What about the Drug uptake [31] of the same compound?
The Drug uptake was “Not Active”.

And the Drug uptake [8]?
The Drug uptake was “Active”.

And the Ratio [9]?
Its Ratio is 3.

And the Ratio [11]?
Its Ratio is 2.

And the Drug uptake [14]?
Its Drug uptake is “Not Active”.

What about the Drug uptake [15] of the same compound?
The Drug uptake was “Not Active”.

And the Drug uptake [32]?
The Drug uptake was “Not Active”.

What about the Ratio [16] of the same compound?
Its Ratio is 5.

And the Drug uptake [21]?
Its Drug uptake is “Active”.

What about the Drug uptake [22] of the same compound?
Its Drug uptake is “Active”.

And the Drug uptake [23]?
Its Drug uptake is “Active”.

What about the Drug uptake [18] of the same compound?
The Drug uptake was “Active”.

For `CC1(C)C(/C=C/C=C/C=C/C=C2/N(CCCCS(=O)(=O)[O-])c3cc(I)ccc3C2(C)C)=[N+](CCCCS(=O)(=O)[O-])c2cc(I)ccc21.[Na+]`, which Drug uptake [19] is on record?
The Drug uptake was “Active”.

What about the Drug uptake [20] of the same compound?
Its Drug uptake is “Active”.

What about the Drug uptake [21] of the same compound?
The Drug uptake was “Active”.

And the Drug uptake [22]?
The Drug uptake was “Active”.

And the Drug uptake [23]?
The Drug uptake was “Active”.

— ChEMBL document CHEMBL5370595, “Development of Iodinated Indocyanine Green Analogs as a Strategy for Targeted Therapy of Liver Cancer” (ACS Med Chem Lett, 2023)
